Published values collected from several papers.
Compare with care: the assays were run in different laboratories.
Target: Dual specificity mitogen-activated protein kinase kinase 7 (MAP2K7, Homo sapiens, UniProt O14733)
One construct used (O14733 1-419): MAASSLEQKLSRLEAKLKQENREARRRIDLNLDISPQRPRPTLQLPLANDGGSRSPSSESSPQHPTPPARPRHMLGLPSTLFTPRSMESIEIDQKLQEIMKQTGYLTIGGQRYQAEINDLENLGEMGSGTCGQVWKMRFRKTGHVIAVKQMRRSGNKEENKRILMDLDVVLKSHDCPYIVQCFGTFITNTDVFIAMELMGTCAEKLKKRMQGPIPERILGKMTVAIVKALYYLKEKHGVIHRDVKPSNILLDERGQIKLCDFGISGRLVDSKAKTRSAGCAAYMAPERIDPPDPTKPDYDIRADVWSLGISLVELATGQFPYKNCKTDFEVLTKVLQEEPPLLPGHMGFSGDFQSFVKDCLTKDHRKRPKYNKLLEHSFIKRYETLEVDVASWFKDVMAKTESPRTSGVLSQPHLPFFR

SMILES	assay	conditions	remaining binding [%]
O=C(NCCCN1CCOCC1)c1ccc(Nc2nccc(-c3cc4ccccc4s3)n2)cc1	binding, competition with immobilised ligand	1 µM	76
CCN1CCN(Cc2ccc(C(=O)Nc3ccc(C)c(Oc4ccc5c(c4)CC(=O)N5)c3)cc2C(F)(F)F)CC1	binding, competition with immobilised ligand	1 µM	97
Cc1nc(N2CC[C@@H](O)C2)ncc1-c1cc(C(F)(F)F)cc2[nH]ncc12	binding, competition with immobilised ligand	1 µM	64
CN(c1nccc(-c2cnn3ncccc23)n1)C1CC1	binding	1 µM	100
O=C(c1ccc(Nc2ncc(Cl)c(-c3cc4ccccc4s3)n2)cc1)N1CCC(N2CCCC2)CC1	binding, competition with immobilised ligand	1 µM	96
O=S(=O)(NC1CCC(c2cc(F)ccc2F)(S(=O)(=O)c2ccc(Cl)cc2)CC1)C(F)(F)F (centres unmarked)	cell-free assay, competition with immobilised ligand	1 µM	100
Cc1cnc(Nc2ccc(C(=O)N3CCC(N4CCCC4)CC3)cc2)nc1-c1cc2ccccc2s1	binding, competition with immobilised ligand	1 µM	81
O=C(NCC1CCOCC1)c1n[nH]cc1NC(=O)c1c(F)cccc1F	binding, competition with immobilised ligand	1 µM	84
C[C@H]1CCN(c2nccc(-c3cnn4ncccc34)n2)C1	binding	1 µM	83
CN(C)CC#Cc1ccc(OCCCc2sc(N3CCc4cccc(C(=O)Nc5nc6ccccc6s5)c4C3)nc2C(=O)O)c(F)c1	cell-free assay, competition with immobilised ligand	1 µM	69
CN(C)c1nccc(-c2cnn3ncccc23)n1	binding	1 µM	100
COc1cccc(CNC(=O)c2nc3scc(COCc4ccc(C(=O)O)cc4)c3c(=O)[nH]2)c1	cell-free assay, competition with immobilised ligand	1 µM	81.2
COc1ncc2cc3ccccc3nc2c1C#N	cell-free assay, competition with immobilised ligand	5 µM	95
CC1=C(C#N)[C@@H](c2ccc3[nH]nc(C)c3c2)C(C#N)=C(c2ccc(Cl)cc2)N1	cell-free assay, competition with immobilised ligand	1 µM	92.2
N[C@H]1CCN(c2nccc(-c3cnn4ncccc34)n2)C1	binding	1 µM	93
COc1cnc(Nc2cccc(S(N)(=O)=O)c2)nc1N1CCN(c2ccccc2)C(=O)C1	binding, competition with immobilised ligand	1 µM	92
COc1ccnn2ncc(-c3ccnc(N(C)C)n3)c12	binding	1 µM	73
Cc1c(NC(=O)c2cc(C(N)=O)nc3cc(F)ccc23)c(C(F)(F)F)nn1Cc1ccc(C#N)cc1	cell-free assay, competition with immobilised ligand	1 µM	79
c1cncc(-c2cccc(Nc3nccc(NC4CCCCC4)n3)c2)c1	binding, competition with immobilised ligand	10 µM	100
Cc1cnn2ncc(-c3ccnc(N(C)C)n3)c2c1	binding	1 µM	71
